According to ChEMBL document CHEMBL4513216, “Probing the Open Global Health Chemical Diversity Library for Multistage-Active Starting Points for Next-Generation Antimalarials” (ACS Infect Dis, 2020):

Experiment: Toxicity liver stage against HepG2, at 10uM
Assay type: cell-based
Set-up: test concentration 10 uM, cell line HepG2-A16-CD81EGFP
Settings: human, HepG2-A16-CD81EGFP cells; read-out: INHIBITION
How it was run: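 Uninfected HepG2-A16-CD81EGFP cells, 3 × 10^3 per well, 1536-well, plated on prespotted compound at 10 μM final, parasite-free screening media added to match infected plates; puromycin 10 μM positive, DMSO 0.5% negative; run in parallel with 48 h PbLuc assay at 37 °C, 5% CO2; viability by CellTiter-Glo luminescence, normalized to controls.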

## CCc1cc(CNC(=O)C2CCC(=O)N(Cc3ccccc3F)C2)on1 (configuration not stated)
  cytotoxicity at 10 µM: 1.48%

## CC(C)(O)c1cn(C[C@H]2C[C@@H]3CCN2C[C@@H]3C(=O)N2CCOCC2)nn1
  cytotoxicity at 10 µM: 3.49%

## COc1ccc(C)cc1NC(=O)c1c(C)cn(C)c1CC(=O)O
  cytotoxicity at 10 µM: -0.713%

## O=C1CN(C(=O)C2CCCCC2)CC(O)CN1Cc1ccc(Cl)cc1 (configuration not stated)
  cytotoxicity at 10 µM: 6.02%

## O=C(COc1coc(CN2CCOCC2)cc1=O)Nc1ccccc1F
  cytotoxicity at 10 µM: -10.7%

## Cn1[nH]c(CNc2cccc(Cl)c2)nc1=O
  cytotoxicity at 10 µM: -0.165%

## O=C(NCCc1c[nH]c2ccc(F)cc12)C1(n2cnnn2)CCCCC1
  cytotoxicity at 10 µM: -1.34%

## CCS(=O)(=O)N1CC(c2nc(-c3ccsc3)no2)C1
  cytotoxicity at 10 µM: -8.25%

## Cc1nc(N2CCCC2)nc(C)c1NC(=O)c1ccco1
  cytotoxicity at 10 µM: -7.7%

## CCOCC1COCCC12CCN(C(=O)CC1=CCCCC1)CC2 (configuration not stated)
  cytotoxicity at 10 µM: 2.99%

## CC1CCCCN1C(=O)c1nc2c(n1C(C)C)CCN(C(=O)C1CC1)C2 (configuration not stated)
  cytotoxicity at 10 µM: 15.4%

## COc1cccc(CC(=O)N2CC[C@@H]3NC(=O)CC[C@@H]32)c1
  cytotoxicity at 10 µM: -4.04%

## O=C(NC1CCCC1)c1nc2c(o1)CN(CCO)C2
  cytotoxicity at 10 µM: 13.2%

## CN(C)C(=O)N1CCN(C(=O)c2ccccc2)CC2(CNC(=O)C2)C1 (configuration not stated)
  cytotoxicity at 10 µM: 7.19%

## CCOCc1ncn2c1CN(S(=O)(=O)c1cccs1)CC2
  cytotoxicity at 10 µM: 0.719%

## Cc1ccc(C(=O)N2CC[C@H]3O[C@@H](c4noc(C)n4)C[C@H]3C2)o1
  cytotoxicity at 10 µM: 1.92%

## CCOc1cccc(CNc2ccccc2OC)c1O
  cytotoxicity at 10 µM: 0.142%

## CCN(c1ccc(C(=O)NCCCN2CCOCC2)cc1)S(=O)(=O)CC
  cytotoxicity at 10 µM: 1.34%

## CN(C)C(=O)NC1COC2(CCN(Cc3nccn3C)CC2)C1 (configuration not stated)
  cytotoxicity at 10 µM: 9.48%

## N#Cc1c(N2CCCCC2)nsc1-c1cccnc1
  cytotoxicity at 10 µM: 18.8%

## COc1cc2cc(C(=O)O)n(C)c2cc1OC
  cytotoxicity at 10 µM: 1.03%

## Cc1cc(N2CCOC(c3ccc(N(C)C)cn3)C2)nc(N)n1 (configuration not stated)
  cytotoxicity at 10 µM: 5.62%

## Cc1nccn1[C@@H]1CC[C@@H](N(C)S(=O)(=O)c2ccc(F)cc2)[C@H]1O
  cytotoxicity at 10 µM: -0.535%

## CC(=O)N1CCCC1c1ccc(Br)cn1 (configuration not stated)
  cytotoxicity at 10 µM: 4.29%

## Cn1ccc(C(=O)N2CCCC(Cc3cnc4ccccc4c3)C2)n1 (configuration not stated)
  cytotoxicity at 10 µM: -6.19%

## Cc1csc2c(=O)n3c(nc12)CCN(C(=O)c1ccnn1C)CC3
  cytotoxicity at 10 µM: -9.35%

## CN1CCN(Cc2c(-c3ccco3)[nH]c3ncccc23)CC1
  cytotoxicity at 10 µM: 5.63%

## O=C(C1CCCC1)N1CC2(CCCN(C3COC3)C2)Cc2ccccc21 (configuration not stated)
  cytotoxicity at 10 µM: 9.96%

## CCc1ccccc1CNC(=O)CNCC(F)(F)F
  cytotoxicity at 10 µM: 10.6%

## Cc1cc(CN2CCN(Cc3cc(C#N)ccc3F)CC2)no1
  cytotoxicity at 10 µM: 5.78%

## CC(C)(Oc1ccc(F)cc1)C(=O)NCc1ccco1
  cytotoxicity at 10 µM: -9.19%

## COC(=O)c1ncccc1N1CCCC1
  cytotoxicity at 10 µM: -3.1%

## Cc1c(C(=O)N2CCC2(C)C)nnn1-c1cccc2cccnc12
  cytotoxicity at 10 µM: 4.13%

## CC(C)(C)c1cnc(CN2CCCS2(=O)=O)o1
  cytotoxicity at 10 µM: 2.07%

## CCCc1n[nH]c(C2CN(CCNC3CCCCC3)CCO2)n1 (configuration not stated)
  cytotoxicity at 10 µM: 2.75%

## CC(NC(=O)NC1CCN(CC2CCCC2)CC1)c1nccs1 (configuration not stated)
  cytotoxicity at 10 µM: 3.2%

## CC1CN(C(=O)c2nccnc2N)c2ccc(F)cc2O1 (configuration not stated)
  cytotoxicity at 10 µM: 4.28%

## O=C(CCSc1ccccc1F)NCc1cccnc1
  cytotoxicity at 10 µM: -4.48%

## Cc1ccc(NS(=O)(=O)c2cccc(C#N)c2)c(CN(C)C)c1
  cytotoxicity at 10 µM: -4.97%

## Cc1cccnc1NC(=O)C1CCCN(c2cccc(C(F)(F)F)n2)C1 (configuration not stated)
  cytotoxicity at 10 µM: 4.95%

## Cn1c(NC(=O)CNC(=O)C2CC2)nc2cc(Cl)ccc21
  cytotoxicity at 10 µM: 3.66%

## N#Cc1ccnc(N2CCN(CC(O)c3c(F)cccc3F)CC2)c1 (configuration not stated)
  cytotoxicity at 10 µM: -5.43%

## CCN(CC(=O)NC(C)C)S(=O)(=O)N1CCCCC1C (configuration not stated)
  cytotoxicity at 10 µM: -1.14%

## O=C(Nc1ccc2ncccc2c1)C1CC(=O)N(Cc2ccccn2)C1 (configuration not stated)
  cytotoxicity at 10 µM: 3.31%

## CNc1cc(N2CCCC2CNCc2ccc(C)o2)ncn1 (configuration not stated)
  cytotoxicity at 10 µM: -2.69%

## Cn1ccnc1-c1noc(NCc2ccc3c(c2)OCCO3)n1
  cytotoxicity at 10 µM: -0.408%

## CNC(=O)CN(C)c1cncc(OCC(C)C)n1
  cytotoxicity at 10 µM: 0.137%

## Cc1nc(NC(=O)OC(C)(C)C)sc1C(N)=O
  cytotoxicity at 10 µM: -14.4%

## CC(=O)NCCNC(=O)Nc1ccc(C)cc1OCc1ccccc1
  cytotoxicity at 10 µM: 9.79%

## CC(C)c1nc(C2CCCN2CCN2CCCCC2)no1 (configuration not stated)
  cytotoxicity at 10 µM: -4.58%

## Cc1cccc(-c2nc(C)nn2CN2CCN(c3ncccn3)CC2)c1
  cytotoxicity at 10 µM: -6.45%

## Cc1noc(C)c1CN1C[C@@H]2COC[C@@H](CC(=O)N3CCCO3)[C@@H]2C1
  cytotoxicity at 10 µM: -68.3%

## Cc1nn(CCO)c(C)c1-c1cc(C(C)(C)C)nc(N)c1C#N
  cytotoxicity at 10 µM: 4.93%

## COCCN1CCN(Cc2ccc3nsnc3c2)[C@H]2CS(=O)(=O)C[C@H]21
  cytotoxicity at 10 µM: -5.94%

## CSCC1CCCN(c2ncnc3oc(C)nc23)C1 (configuration not stated)
  cytotoxicity at 10 µM: 4.03%

## CC(c1ccccc1)n1c(SCC(=O)O)nnc1-c1ccn[nH]1 (configuration not stated)
  cytotoxicity at 10 µM: -0.0682%

## CCCOCCn1ncc(N2CCc3ccccc3C2)cc1=O
  cytotoxicity at 10 µM: 2.63%

## Cc1ccc2c(c1)SCC(=O)N2Cc1noc(C2CC2)n1
  cytotoxicity at 10 µM: 7.4%

## c1cc2c(cc1-c1noc3c1CN(C1CCSCC1)CC3)OCO2
  cytotoxicity at 10 µM: 5.51%

## COCc1ncc(-c2nccn2CCn2cnnc2)cn1
  cytotoxicity at 10 µM: 4.6%

## COc1ccccc1-n1c(CC(C)C)nnc1SCC(=O)O
  cytotoxicity at 10 µM: -6.71%

## CN1CCC(Cc2noc(-c3cccc(Oc4ncccn4)c3)n2)CC1
  cytotoxicity at 10 µM: -5.21%

## CC(NC(=O)CN(C)S(C)(=O)=O)c1ccc(F)cc1 (configuration not stated)
  cytotoxicity at 10 µM: -4.36%

## CCOc1ccc(C(=O)N(CCOC)Cc2c(C)nn(CC)c2C)o1
  cytotoxicity at 10 µM: -2.99%

## Cc1ccc(OCc2occc2C(=O)N2CCOC(C(=O)O)C2)cc1 (configuration not stated)
  cytotoxicity at 10 µM: -2.14%

## Cc1ccccc1CNc1nc(O)cc(C2CC(=O)N(C)C2)n1 (configuration not stated)
  cytotoxicity at 10 µM: -0.336%

## O=C(c1ccccc1N1CCOCC1)N1CCCC1Cn1cccn1 (configuration not stated)
  cytotoxicity at 10 µM: -7.44%

## CC(NC(=O)NCCNc1cnccn1)c1cccs1 (configuration not stated)
  cytotoxicity at 10 µM: -3.79%

## c1csc(N2CCCN(Cc3nc(C4CC4)no3)CC2)n1
  cytotoxicity at 10 µM: -9.68%

## Cc1[nH]nc2ncc(C(=O)N3CCN(CC(C)C)CC3)cc12
  cytotoxicity at 10 µM: -3.88%

## O=C(c1cocn1)N1CCC2(CC1)CC(Oc1ccccn1)CO2 (configuration not stated)
  cytotoxicity at 10 µM: 9.34%

## COC[C@@H]1CCC[C@@]12CN(Cc1ccco1)CCO2
  cytotoxicity at 10 µM: 2.03%

## CS(=O)(=O)CC(=O)N1C[C@H]2CCC[C@@]2(COc2ccccn2)C1
  cytotoxicity at 10 µM: -99.2%

## CC(=O)N1CCCC2(CN(Cc3ccc(F)cc3)CCO2)C1 (configuration not stated)
  cytotoxicity at 10 µM: 0.283%

## COc1ccc(CN2CC[C@@H]3CN(S(C)(=O)=O)CCO[C@@H]3C2)cc1
  cytotoxicity at 10 µM: -1.55%

## CS(=O)(=O)N1CCCC12CCN(Cc1nccs1)C2 (configuration not stated)
  cytotoxicity at 10 µM: 2.26%

## O=C([C@H]1C[C@H]2OCC[C@H]2N(CCc2ccccc2)C1)N1CCCCO1
  cytotoxicity at 10 µM: 0.307%

## c1ccc(OCc2n[nH]c3c2CN(Cc2cccs2)C3)nc1
  cytotoxicity at 10 µM: 8.25%

## CCN1CC2(CCNCC2)COc2ccccc2S1(=O)=O
  cytotoxicity at 10 µM: -3.06%

## COCC1CN(S(=O)(=O)Cc2ccc(C)cc2)Cc2c1cnn2C (configuration not stated)
  cytotoxicity at 10 µM: 3.51%

## Cc1ccccc1C(=O)N1CCO[C@H]2[C@H](OCCN(C)C)CC[C@@H]21
  cytotoxicity at 10 µM: -2.95%

## COc1ccc(C2=CN=C(C(F)(F)F)CC2N)cc1 (configuration not stated)
  cytotoxicity at 10 µM: 16.6%
